Source: PubChem BioAssay
Rtt109 HAT inh = inhibitors of C. albicans Rtt109/Vps75 HAT, primary screen, biochemical, ThioGlo CoA-SH fluorescence, plate reader | actives 0.16% (n = 330,000) | purified Rtt109/Vps75, 4 h | inhibition, % at 34.9 µM | Histone acetyltransferase RTT109 (Candida albicans (strain SC5314 / ATCC MYA-2876)), …;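 active = inhibition of at least 50% in every replicate; inconclusive = best replicate reaches 50% inhibition but some replicates fall short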
Target sequence (Q5AAJ8 whole entry, looked up): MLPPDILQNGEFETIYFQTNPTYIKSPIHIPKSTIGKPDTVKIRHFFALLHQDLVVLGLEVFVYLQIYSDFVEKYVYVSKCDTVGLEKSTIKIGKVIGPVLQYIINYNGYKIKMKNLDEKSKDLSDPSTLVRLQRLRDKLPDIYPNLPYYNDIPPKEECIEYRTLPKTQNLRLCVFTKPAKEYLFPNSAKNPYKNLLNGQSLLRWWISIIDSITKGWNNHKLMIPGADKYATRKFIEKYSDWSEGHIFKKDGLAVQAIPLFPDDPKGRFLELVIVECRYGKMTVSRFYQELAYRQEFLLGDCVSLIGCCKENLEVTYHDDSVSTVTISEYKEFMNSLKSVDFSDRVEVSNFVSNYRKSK
PfHsp90 set2 = growth inhibition of PfHsp90-expressing yeast, primary screen, antimalarial PfHsp90 inhibitor project, S. cerevisiae, BacTiter-Glo luminescence, single point, set 2 | AID 504621, 2011 | actives 0.32% (n = 310,000) | BacTiter-Glo ATP, 48 h; yeast lacking PDR1 and PDR3 efflux regulators | inhibition, % at 9.4 µM;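 active = every replicate shows inhibition above about 80%, whatever the replicate mean, limit read from the data; inconclusive = mean inhibition reaches the set limit but some replicate falls short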
Arr AP2 block = inhibitors of beta-arrestin/AP2 binding, primary screen, biochemical, GPCR trafficking, flow cytometry | beta-arrestin 1 C-terminal peptide binding to AP2 beta2-adaptin appendage (human) | FITC-arrestin peptide / GST-AP2 beads; AP2 beta2 appendage carries R879A mutation | inhibition, % at 10 µM | actives 0.31% (n = 340,000);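 active = inhibition above a set limit, near 3 SD of compounds lacking own fluorescence, cut at about 54% in these data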
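system = GST-tagged AP2 beta2-adaptin appendage (R879A) on 4 µm glutathione beads | reagent = FITC-labelled arrestin peptide probe, 50 nM final | schedule = compound with beads 12 min RT, then probe 1 h RT | signal = HyperCyt-sampled flow cytometry, FL1 channel, ex 488/em 535 nm | read-out = percent response from loss of bead-bound FITC fluorescence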
PAX8 inh HTS = inhibitors of PAX8-driven TPO luciferase reporter, primary screen, RMG-I cells, single concentration | actives 1.2% (n = 360,000) | SteadyGlo, 24 h | inhibition, % at 12.6 µM;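 active = mean replicate inhibition at least 60% with every replicate also reaching 60%; inconclusive = only one of the two criteria is met; inactive = mean below 60% and not all replicates reaching 60%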;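 note: luciferase light reporting Pax8 driven TPO promoter activity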
Glyco luc inh = increase of ERlucT glycosylation luciferase signal, primary screen, N-linked glycosylation inhibitor project, D54 ERlucT cells, luminescence, set 2; D54 ERlucT glycosylation luciferase reporter, 24 h; percent of 100 nM tunicamycin response; reporter increase, % at 12.5 µM; actives 0.23% (n = 360,000); AID 588692, 2011;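 active = mean luciferase reporter signal, scaled so untreated is 0 and the glycosylation-blocking control 100, at or above a set limit in every replicate; inconclusive = mean reaches the limit but not every replicate does; inactive = mean below the limit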;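 note: luciferase carries N-glycosylation sites so blocking glycosylation raises the light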
HIV Env fusion = inhibitors of HIV-1 Env-driven cell-cell fusion, primary screen, HeLa-JRFL effector, CEM21 target cells, luciferase. inhibition, % at 12.3 µM. actives 1.1% (n = 360,000). AID 651610, 2012;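 active = mean replicate inhibition score of at least 50 and every replicate individually at or above 50; inconclusive = only one of the two criteria met; inactive = mean below 50 and not all replicates reaching 50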
A number is an active result; n = inactive; u = inconclusive; x = no result given. The list is not random: actives were taken first. Their share in the collection is about 2.3%.

SMILES	Rtt109 HAT inh	PfHsp90 set2	Arr AP2 block	PAX8 inh HTS	Glyco luc inh	HIV Env fusion
Cn1c(-c2ccccc2)c(/C=N/NC(=O)c2cccnc2)c2ccccc21	n	n	n	n	47	n
O=C(CSc1ccccc1C(=O)NCc1ccccc1)NC1CCCCCCC1	n	n	n	n	n	n
Cc1cc2nc(-c3ccc(SCC(=O)Nc4ccc(S(=O)(=O)NC5CC5)cc4)nc3)[nH]c2cc1C	n	n	n	n	n	x
O=C1[C@H]2[C@@H](c3ccc(F)cc3)N3C(=O)N(c4cccc(Cl)c4)C(=O)[C@@]3(Cc3ccc(Cl)cc3)[C@H]2C(=O)N1C1CCCCC1	n	n	n	n	n	99
COc1ccc(/C=N/NC(=O)c2[nH]c3ccc(Br)cc3c2-c2ccccc2)cc1	n	n	n	102.0	n	n
Cc1n[nH]c(C)c1CCC(=O)N/N=C/c1c(C)[nH]c2ccccc12	n	n	n	85	n	n
Cc1noc(C)c1NC(=O)Nc1ccc2c(c1)CC(=O)N([C@@H](C)CO)C[C@@H](C)[C@@H](CN(C)Cc1ccc(C(F)(F)F)cc1)O2	x	x	x	n	x	n
O=C(C[C@H]1CC[C@H]2[C@@H](COC[C@H](O)CN2C(=O)Nc2ccc(Cl)c(Cl)c2)O1)NCc1ccc(Cl)cc1	x	x	x	70	x	x
COc1cc(C(=O)O/N=C(\N)c2ccccn2)cc(OC)c1OC	n	n	n	n	n	n
O=C(CN1CCN(c2ccccn2)CC1)Nc1ccc([N+](=O)[O-])cc1C(=O)Nc1ccccc1F	n	n	n	n	n	59.7
CCCC(=O)Nc1ccc2c(c1)C(=O)N(C)C[C@@H](OC)[C@@H](C)CN(Cc1ccccn1)[C@H](C)CO2	x	x	x	n	x	x
O=[N+]([O-])c1cccc(N=Nc2ccc(O)cc2O)c1	n	n	n	81	n	n
N#CCCN(C(=O)COC(=O)CCc1nc2ccccc2c(=O)[nH]1)c1ccc(F)cc1	n	n	n	n	n	x
COc1ccc(NC(=O)N[C@@H]2C=C[C@H](CC(=O)NCc3ccccn3)O[C@@H]2CO)cc1	x	x	x	n	x	n
CN(C)CC(=O)N1[C@@H](CO)[C@@H](c2ccccc2)C12CN(Cc1cc(F)ccc1F)C2	x	x	x	n	x	x
O=C(C[C@@H]1CC[C@H]2[C@@H](COC[C@H](O)CN2S(=O)(=O)c2cccc(Cl)c2)O1)Nc1ccc(-c2ccccc2)cc1	x	x	x	67	x	x
COc1ccc(NC(=O)Nc2ccc3c(c2)CC(=O)N([C@H](C)CO)C[C@@H](C)[C@@H](CN(C)S(=O)(=O)c2ccc(OC)cc2)O3)cc1	x	x	x	n	x	n
O=C(N/N=C/c1cc(Cl)ccc1O)C(=O)Nc1ccccc1OC(F)(F)C(F)F	n	n	n	70.4	n	n
COC(=O)C1=C2CC[C@H](CO)NC(=O)N[C@H](Cc3ccccc3)C(=O)NCc3cn(nn3)C[C@H](Cc3ccccc3)NC(=O)c3oc(c(C(=O)OC)c3C(=O)OC)CC[C@H](CO)NC(=O)N[C@H](Cc3ccccc3)C(=O)NCc3cn(nn3)C[C@H](Cc3ccccc3)NC(=O)C(=C1C(=O)OC)O2	x	x	x	n	x	n
CO[C@@H]1CN(C)C(=O)c2ccc(NC(=O)CN(C)C)cc2OC[C@@H](C)N(C(=O)C2CCOCC2)C[C@H]1C	x	x	x	n	x	n
O=C(/C=C/c1cccnc1)c1ccc([N+](=O)[O-])cc1	n	n	n	n	35	n
C[C@@H]1CCCCO[C@H](CN(C)C(=O)NC2CCCCC2)[C@@H](C)CN([C@H](C)CO)C(=O)c2cc(NC(=O)Nc3ccc(C(F)(F)F)cc3)ccc2O1	x	x	x	n	x	n
COc1cccc(S(=O)(=O)Nc2ccc3c(c2)[C@@H]2C[C@@H](CC(=O)NCc4ccccc4F)O[C@@H](CO)[C@@H]2O3)c1	x	x	x	68.1	x	n
Cc1ccc(S(=O)(=O)N2C[C@H](O)COC[C@H]3O[C@@H](CC(=O)NCc4ccc(Cl)c(Cl)c4)CC[C@@H]32)cc1	x	x	x	75	x	x
C[C@@H]1CN([C@@H](C)CO)C(=O)c2cc(NC(=O)Nc3cccc4ccccc34)ccc2O[C@@H](C)CCCCO[C@H]1CN(C)CC1CC1	x	x	x	n	x	n
SMILES	Rtt109 HAT inh	PfHsp90 set2	Arr AP2 block	PAX8 inh HTS	Glyco luc inh	HIV Env fusion
COc1ccccc1OCCn1cc(C(=O)c2ccco2)c2ccccc21	n	n	n	n	n	n
Cc1ccc(S(=O)(=O)N(C)C[C@@H]2Oc3cc(C4=CCCC4)ccc3S(=O)(=O)N([C@H](C)CO)C[C@@H]2C)cc1	x	x	x	67	x	n
O=c1[nH]c(CS(=O)(=O)c2ccccc2)nc2ccccc12	n	n	n	x	n	x
CC[C@@H](C(=O)[C@@H](C)[C@@H](O)[C@H](C)CCc1ccc(C)c(O)c1C(=O)O)[C@H]1O[C@](CC)([C@H]2CC[C@](O)(CC)[C@H](C)O2)C[C@@H]1C	n	n	n	104	n	n
CCSc1nc2ccccc2n1CC(N)=O	n	x	n	x	n	n
COc1ccc([Si](C)(C)[C@H]2[C@H](CCO)O[C@@]3(C(=O)N(Cc4cccc(NC(=O)[C@H](C)O)c4)c4ccccc43)[C@@H]2C)cc1	x	x	x	86.4	x	u
CC(C)NC(=O)Nc1ccc2c(c1)C(=O)N([C@H](C)CO)C[C@@H](C)[C@H](CN(C)C(=O)Nc1ccc3c(c1)OCO3)OCCCC[C@@H](C)O2	x	x	x	n	x	n
COc1ccc(Nc2ncc(C(=O)N3CCN(c4ccc(F)cc4)CC3)c3ccccc23)cc1	n	n	n	x	n	93
C[C@H]1CN([C@@H](C)CO)S(=O)(=O)c2ccc(C3=CCCC3)cc2O[C@H]1CN(C)S(=O)(=O)c1ccc(F)cc1	x	x	x	x	x	n
C[C@@H]1CN([C@H](C)CO)S(=O)(=O)c2ccc(C#Cc3ccncc3)cc2O[C@@H]1CN(C)C(=O)Nc1ccc2c(c1)OCO2	x	x	x	70	x	x
COc1ccc(NC(=O)Nc2ccc3c(c2)CC(=O)N([C@H](C)CO)C[C@@H](C)[C@H](CN(C)Cc2ccc(C(F)(F)F)cc2)O3)cc1	x	x	x	n	x	n
Nc1ccc2nc(-c3cccc(-c4nc5ccc(N)cc5[nH]4)c3)[nH]c2c1	n	n	n	n	n	n
